Assay results published in PMC2863310 (Pigment cell & melanoma research, 2009).
Residues, ends and D or L forms follow the SMILES beside them. *: point of attachment. Cbz = O=C(OCc1ccccc1)*

Assays:
Siah2 [1] = biological target: T1, Siah2 (Mus musculus, UniProt Q06986); experiment: In vivo auto-ubiquitination of Siah2 in 293T cells; format: cell-based; conditions: MEN 25 µM or MG132 40 µM, 6 h
T1 sequence (Q06986 1-325): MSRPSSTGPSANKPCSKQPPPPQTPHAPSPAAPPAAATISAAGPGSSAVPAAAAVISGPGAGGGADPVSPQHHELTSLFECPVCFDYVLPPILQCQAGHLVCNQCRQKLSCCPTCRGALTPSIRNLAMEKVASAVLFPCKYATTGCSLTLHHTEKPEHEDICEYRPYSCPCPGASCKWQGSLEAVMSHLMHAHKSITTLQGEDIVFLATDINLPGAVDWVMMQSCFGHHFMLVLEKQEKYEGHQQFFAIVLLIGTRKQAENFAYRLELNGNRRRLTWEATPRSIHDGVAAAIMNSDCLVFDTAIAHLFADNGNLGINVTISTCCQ
Method in brief: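 293T cells (DMEM, 10% BS) were co-transfected with Flag-Siah2 with or without HA-ubiquitin and treated 24 h later. Cells were lysed in 2% SDS/TBS at 95°C for 10 min, diluted ninefold in 1% Triton X-100/2 mM EDTA, sonicated, precleared with protein G and clarified. Anti-Flag immunoprecipitation used 2 mg protein overnight at 4°C. After stringent washes, 8% SDS-PAGE was blotted with anti-HA and reprobed with anti-Flag.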

GST-Siah2 [2] = biological target: T2, GST-Siah2 (Mus musculus, UniProt Q06986); experiment: Meso Scale electro-chemiluminescent Siah2 self-ubiquitination assay; format: biochemical
T2 sequence (Q06986 1-325): T1 sequence (Q06986 1-325)
Method in brief: (§1)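 Electrochemiluminescent format. GST-Siah2 or GST-RNF5 (5 pM final) is adsorbed onto glutathione-coated wells. Test compound is added in 100% DMSO. Reaction is started with a pre-charged ubiquitin-E1-E2 mix and runs 1 h at room temperature, then is stopped by Tris-buffered washes. SULFO-Tag antibody to ubiquitinated proteins is added and the signal is read. Library tested at 100 µM; hits confirmed by dose-response curves.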

GST-RNF5 [3] = biological target: T3, GST-RNF5 (Homo sapiens, UniProt Q99942); experiment: Meso Scale electro-chemiluminescent RNF5 ubiquitination assay; format: biochemical
Method in brief: as §1

GST-Siah2 [4] = biological target: T2, GST-Siah2; experiment: In vitro ubiquitination assay, Western blot with anti-ubiquitin; format: biochemical
Method in brief: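 GST-Siah2 (with GST-RNF5 and GST-Siah2 RING mutant in parallel), bacterially expressed, glutathione-purified. Reactions on glutathione beads in 50 mM Tris-HCl pH 8.0, 5 mM MgCl2, 0.5 mM DTT, 2 mM NaF, with HA-ubiquitin (2 µg), 2 mM ATP, E1 (50 ng) and His-UbcH5b (250 ng), 45 min, 37°C, with shaking. Test compound at 100 µM or a concentration series. Read-out: 8% SDS-PAGE, anti-ubiquitin blot; anti-GST for input.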

GST-RNF5 [5] = biological target: T3, GST-RNF5; experiment: In vitro ubiquitination assay, Western blot with anti-ubiquitin; format: biochemical; conditions: 100 µM
Method in brief: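 Bacterially expressed GST-RNF5 was purified on glutathione resin. The reaction buffer was 50 mM Tris-HCl pH 8.0, 5 mM MgCl2, 0.5 mM DTT and 2 mM NaF, with HA-ubiquitin (2 µg), 2 mM ATP, E1 (50 ng) and purified His-UbcH5b E2 (250 ng). Test compound was present at 100 µM, and reactions ran 45 min at 37°C.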

Siah1 = biological target: T4, Siah1 (Mus musculus, UniProt P61092); experiment: Siah1 ubiquitin ligase activity; format: biochemical
T4 sequence (P61092 1-282): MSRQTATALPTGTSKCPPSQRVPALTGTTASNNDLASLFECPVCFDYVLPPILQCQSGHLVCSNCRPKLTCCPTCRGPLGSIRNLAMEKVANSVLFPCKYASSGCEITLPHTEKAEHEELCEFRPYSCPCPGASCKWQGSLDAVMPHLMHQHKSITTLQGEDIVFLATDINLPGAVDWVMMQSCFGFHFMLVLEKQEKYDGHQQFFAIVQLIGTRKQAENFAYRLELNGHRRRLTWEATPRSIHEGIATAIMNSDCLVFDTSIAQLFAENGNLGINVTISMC

Siah2 [6] = biological target: T1, Siah2; experiment: Siah steady-state levels in transfected 293T cells; format: cell-based
Method in brief: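 293T cells (DMEM, 10% BS) were transiently transfected with HA-Siah2 or Flag-Siah1a (1 µg) by calcium phosphate or Lipofectamine. They were treated 24 h later with test compound at several concentrations, with DMSO as control. Lysates were immunoblotted for the tag with β-actin as loading control, using fluorescent secondary antibodies and infrared scanning.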

PHD3 = PHD3 level and half-life; format: cell-based, mouse
Method in brief: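 Immortalized MEFs are kept in 10% FBS with 0.1 mM non-essential amino acids and 0.2 mM 2-mercaptoethanol. Cells get test compound (25 µM), with or without 5 mM N-acetyl L-cysteine. PHD3 is blotted after 1% O2, 5 h; Spry2 under normoxia; HIF-1α in nuclear extracts. β-actin/lamin A are loading controls. For half-life, cycloheximide (20 µg/ml) is added after 5 h hypoxia and cells are harvested over time.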

SPRY2 = experiment: Spry2 expression in 293T cells transfected with Myc-Spry2 and HA-Siah2; format: cell-based; conditions: 5 h
UACC903 melanoma cells = experiment: Spry2 and pERK levels in UACC903 melanoma cells; format: cell-based, human; conditions: 5 h
Method in brief: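 UACC903 human melanoma cells are treated 5 h with a concentration series of test compound. Blots are probed overnight at 4°C and detected with fluorescent secondary antibodies. Total ERK or β-actin serves as loading control.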

HIF-1α [7] = experiment: HIF-1α protein level in 293T cells; format: cell-based; conditions: hypoxia 1% O2, 5 h
HIF-1α [8] = experiment: HIF-1α protein level in SW1 melanoma cells; format: cell-based; conditions: SW1 mouse melanoma cells, hypoxia 1% O2, 5 h
SW1 melanoma cells = experiment: Semi-quantitative RT-PCR of HIF-1α and VEGF transcripts; format: cell-based, mouse
VEGF = VEGF secretion from SW1 melanoma cells; format: cell-based, mouse; conditions: 10 h, ELISA
[9] = system: Human Microvascular Endothelial Cells (HMVEC); experiment: HMVEC tube formation with conditioned medium of treated SW1 cells; format: cell-based; conditions: medium from SW1 cells treated 10 h under hypoxia; read after 16 h
GST-Siah2 [10] = biological target: T2, GST-Siah2; experiment: In vitro protein-binding assay of GST-Siah2 with PHYL or Spry2
Method in brief: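 GST-Siah2 was affinity-purified onto glutathione-Sepharose 4B beads. Spry2 and PHYL were made by coupled in vitro transcription/translation in reticulocyte lysate with [35S]-methionine and mixed with the GST fusion on glutathione beads. Bound protein was resolved on 12% SDS-PAGE and detected by autoradiography.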

UACC903 melanoma tumors = experiment: UACC903 melanoma xenograft in nude mice; format: in vivo, mouse
Method in brief: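 UACC903 cells (1 × 10^6 in 100 µl PBS) are injected s.c. into the flank of 4-week-old male nude mice. From 1 week, test compound (2, 5 or 10 mg/kg; 0.1% DMSO final) is given i.p. twice weekly for 4 weeks, with tumors measured twice weekly. Harvested tumors: Z-fix, IHC for HIF-1α/pERK (HRP polymer, DAB, hematoxylin), TUNEL (peroxidase kit), and pERK/total ERK immunoblots.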

T3 sequence (Q99942 whole entry): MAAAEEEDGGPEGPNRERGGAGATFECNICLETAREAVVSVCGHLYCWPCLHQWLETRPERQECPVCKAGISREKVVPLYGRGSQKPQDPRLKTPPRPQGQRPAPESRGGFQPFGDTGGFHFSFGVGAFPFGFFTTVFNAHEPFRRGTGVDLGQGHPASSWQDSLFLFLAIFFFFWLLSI

`CC(C)C[C@@H](C=O)NC(=O)[C@H](CC(C)C)NC(=O)[C@H](CC(C)C)NC(=O)OCc1ccccc1` [MG132] (Cbz-Leu-Leu-Leu-aldehyde) was tested, and the “Siah2 ubiquitination in vivo” value (Siah2 [1]) was “increased the ubiquitinated and unubiquitinated forms of Siah2”.

In the case of `CC1=CC(=O)c2ccccc2C1=O` [compound 1, menadione], the IC50 (GST-Siah2 [2]) is reported as 20 µM, the IC50 (GST-RNF5 [3]) is reported as greater than 100 µM and the “Siah2 auto-ubiquitination in vitro” value (GST-Siah2 [4]; 100 µM, new lots of compounds, Western blot) is reported as “strongest degree of Siah2 inhibition”. For the same molecule, the “Siah2 auto-ubiquitination in vitro, dose dependence” value (GST-Siah2 [4]; GST-Siah2 on glutathione beads, increasing concentrations) was “attenuated in a dose-dependent manner”, the “RNF5 self-ubiquitination in vitro” value (GST-RNF5 [5]) was “did not reduce RNF5 self-ubiquitination activity” and the “Siah1 ubiquitin ligase activity” value (Siah1) was “attenuated Siah1 ubiquitin ligase activity”. The “steady-state levels of Siah2 / Siah1a” value (Siah2 [6]) was “increase the steady-state levels of Siah2”, the “Siah2 ubiquitination in vivo” value (Siah2 [1]) was “effectively inhibits Siah2 ubiquitination in vivo” and the “stabilization of PHD3 or Spry2, effect on HIF-1α, in presence of ROS scavenger” value (PHD3; MEF cells, 25 µM with 5 mM N-acetyl cysteine) was “not affected”. The “steady state levels of endogenous PHD3” value (PHD3; MEF cells, hypoxia 1% O2, 5 h, increasing concentrations) was “corresponding increase in the steady state levels of endogenous PHD3”, the “increase of PHD3 or Spry2 expression in Siah KO cells” value (PHD3; Siah2 KO and Siah2/Siah1a DKO MEF, 25 µM) was “attenuated in the Siah2 KO and completely abolished in the Siah2/1a DKO cells” and the “Siah2-dependent decrease in SPRY2 expression” value (SPRY2) was “attenuated Siah2-dependent decrease in SPRY2 expression”. For the same molecule, the “ERK activity / phosphorylation” value (UACC903 melanoma cells) was “ERK activity was decreased”, the SPRY2 level (UACC903 melanoma cells) was “increase in SPRY2 level” and the HIF-1α expression (HIF-1α [7]) was “reduced the expression of HIF-1α in a dose-dependent manner”. For the same molecule, the HIF-1α expression (HIF-1α [8]) was “effectively reduced the level of HIF-1α expression”, the “level of HIF-1α transcripts” value (SW1 melanoma cells) was “did not alter the level of HIF-1α transcripts” and the “transcription of VEGF” value (SW1 melanoma cells) was “inhibited the transcription of the HIF-1α target gene, VEGF”. For the same molecule, the “level of VEGF secreted” value (VEGF) was “proportionally reduced”, the “tube formation of HMVEC cells” value [9] was “dose-dependent decrease in tube formation” and the “association of Siah2 with PHYL or Spry2” value (GST-Siah2 [10]) was “without affecting the association with PHYL or Spry2”. For the same molecule, the “pERK levels in tumors” value (UACC903 melanoma tumors; IHC and immunoblot of xenograft tumors) was “effectively reduced the levels of pERK”, the “HIF-1α expression in tumors” value (UACC903 melanoma tumors; IHC of xenograft tumors) was “lower levels of HIF-1α expression” and the “degree of apoptosis in tumors (TUNEL)” value (UACC903 melanoma tumors; xenograft tumors) was “found to be higher”.
